BindingDB's records for doi:10.1021/jm060539t (Biogen Idec, 2006)

Experiments:
Adenosine receptor A3 = molecular target: T1, Adenosine receptor A3 (Homo sapiens, UniProt P0DMS8); assay: Displacement of [125I]ABA from human adenosine A3 receptor
T1 sequence (P0DMS8 whole entry): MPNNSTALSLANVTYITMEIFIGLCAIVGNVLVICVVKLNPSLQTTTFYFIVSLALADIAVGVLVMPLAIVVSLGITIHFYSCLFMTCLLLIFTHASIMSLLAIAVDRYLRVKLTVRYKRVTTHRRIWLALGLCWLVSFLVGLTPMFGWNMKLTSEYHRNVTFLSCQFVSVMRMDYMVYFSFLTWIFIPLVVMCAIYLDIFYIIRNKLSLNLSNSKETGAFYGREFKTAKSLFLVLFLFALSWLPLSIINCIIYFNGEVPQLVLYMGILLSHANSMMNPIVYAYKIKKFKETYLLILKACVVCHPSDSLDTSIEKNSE

Adenosine receptor A1 [1] = molecular target: T2, Adenosine receptor A1 (Homo sapiens, UniProt P30542); assay: Displacement of [125I]ABA from human adenosine A1 receptor
T2 sequence (P30542 whole entry): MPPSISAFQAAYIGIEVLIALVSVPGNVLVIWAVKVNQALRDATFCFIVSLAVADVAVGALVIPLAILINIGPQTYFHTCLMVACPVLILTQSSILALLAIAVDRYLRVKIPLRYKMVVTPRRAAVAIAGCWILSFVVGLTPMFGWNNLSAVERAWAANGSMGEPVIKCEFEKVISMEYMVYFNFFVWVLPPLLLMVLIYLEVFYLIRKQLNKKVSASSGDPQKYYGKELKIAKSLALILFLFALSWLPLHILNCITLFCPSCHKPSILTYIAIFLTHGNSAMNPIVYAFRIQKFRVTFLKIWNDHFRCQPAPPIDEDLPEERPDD

Adenosine receptor A1 [2] = molecular target: T3, Adenosine receptor A1 (Rattus norvegicus, UniProt P25099); assay: Displacement of [3H]DPCPX from adenosine A1 receptor in rat cerebral cortex
T3 sequence (P25099 whole entry): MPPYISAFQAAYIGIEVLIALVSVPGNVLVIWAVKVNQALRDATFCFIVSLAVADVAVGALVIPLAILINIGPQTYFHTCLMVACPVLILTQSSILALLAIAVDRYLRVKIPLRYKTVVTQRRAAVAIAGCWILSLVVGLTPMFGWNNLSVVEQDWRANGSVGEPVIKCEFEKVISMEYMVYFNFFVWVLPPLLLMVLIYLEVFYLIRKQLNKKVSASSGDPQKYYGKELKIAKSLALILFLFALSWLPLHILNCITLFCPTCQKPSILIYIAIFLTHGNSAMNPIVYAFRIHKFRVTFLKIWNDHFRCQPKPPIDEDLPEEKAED
In short: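 Rat brain membranes (cerebral cortex for A1, striatum for A2A) homogenized in 10 mM EDTA/10 mM Na-HEPES pH 7.4 with protease inhibitors, washed, stored at -80 °C. 40-70 µg protein incubated in triplicate with radioligand plus seven competitor concentrations in HEPES/EDTA buffer with 2 units/mL adenosine deaminase, 2.5 h, 21 °C. A1: [3H]DPCPX 2 nM, nonspecific with 10 µM NECA; A2A: [3H]ZM241385 0.5-1.2 nM, nonspecific with 10 µM XAC. GF/C filtration; single-site fit, Cheng-Prusoff Ki.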

Ki (Adenosine receptor A3) [nM] | Ki (Adenosine receptor A1 [1]) [nM] | Ki (Adenosine receptor A1 [2]) [nM] | SMILES
> 10000 | 35 |  | CCCn1c2nc(C34CCC(O)(CC3)CC4)nc-2c2n(c1=O)C[C@@H](C(C)C)N2 [(R)-2-(4-hydroxybicyclo[2.2.2]octan-1-yl)-8-isopropyl-4-propyl-7,8-dihydro-1H-imidazo[1,2-g]purin-5(4H)-one]
 |  | > 250 | CCCn1c2nc(C34CCC(O)(CC3)CC4)nc-2c2n(c1=O)CC[C@@H](C)N2 [(R)-2-(4-hydroxybicyclo[2.2.2]octan-1-yl)-9-methyl-4-propyl-8,9-dihydropyrimido[1,2-g]purin-5(1H,4H,7H)-one]
> 10000 |  |  | CCCn1c2nc(C34CCC(CCC(=O)O)(CC3)CC4)nc-2c2n(c1=O)C[C@@H](C(C)C)N2 [(R)-3-(4-(8-isopropyl-5-oxo-4-propyl-4,5,7,8-tetrahydro-1H-imidazo[1,2-g]purin-2-yl)bicyclo[2.2.2]octan-1-yl)propanoic acid]
> 10000 |  |  | CCCn1c2nc(C34CCC(O)(CC3)CC4)nc-2c2n(c1=O)C[C@@H](CC)N2 [(R)-8-ethyl-2-(4-hydroxybicyclo[2.2.2]octan-1-yl)-4-propyl-7,8-dihydro-1H-imidazo[1,2-g]purin-5(4H)-one]
 |  | > 250 | CCCn1c2nc(C34CCC(O)(CC3)CC4)nc-2c2n(c1=O)CC[C@@H](CC)N2 [(R)-9-ethyl-2-(4-hydroxybicyclo[2.2.2]octan-1-yl)-4-propyl-8,9-dihydropyrimido[1,2-g]purin-5(1H,4H,7H)-one]
 |  | > 100 | CCCn1c2nc(C34CCC(O)(CC3)CC4)nc-2c2n(c1=O)C[C@H](CC)N2 [(S)-8-ethyl-2-(4-hydroxybicyclo[2.2.2]octan-1-yl)-4-propyl-7,8-dihydro-1H-imidazo[1,2-g]purin-5(4H)-one]
